Experimental data reported in ChEMBL document CHEMBL5143666, “Insights into the anticancer activity of chiral alkylidene-β-lactams and alkylidene-γ-lactams: Synthesis and biological investigation” (Bioorg Med Chem, 2022).
Activity calls are given as the source filed them. The rule behind the calls is not given here.

Columns and labels:
A-375 [1] = experiment: Cytotoxicity against human A375 cells after 48 hrs by MTT assay; type: functional, cell-based; conditions: A-375, 48 h
Outline: (§1)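 Cells seeded at 1×10^5 per well, attached overnight, then exposed to serial dilutions from 10 mM DMSO stocks (vehicle control 1% DMSO) for 48 or 72 h; triplicate wells. MTT 0.5 mg/mL, 4 h at 37 °C; formazan dissolved in acid isopropanol, absorbance read. IC50 from sigmoidal variable-slope fit of % metabolic activity vs log concentration; ≥2 independent experiments.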

OE19 [2] = experiment: Cytotoxicity against human OE19 cells after 48 hrs by MTT assay; type: functional, cell-based; conditions: OE19, 48 h; outline: as §1
[3] = molecular target: Matrix metalloproteinase-9 (Homo sapiens) (UniProt P14780); experiment: Inhibition of MMP9 in human HT-1080 cells at 10 uM by gelatin zymography; type: cell-based
Chain of Matrix metalloproteinase-9 (Homo sapiens) (P14780 whole entry): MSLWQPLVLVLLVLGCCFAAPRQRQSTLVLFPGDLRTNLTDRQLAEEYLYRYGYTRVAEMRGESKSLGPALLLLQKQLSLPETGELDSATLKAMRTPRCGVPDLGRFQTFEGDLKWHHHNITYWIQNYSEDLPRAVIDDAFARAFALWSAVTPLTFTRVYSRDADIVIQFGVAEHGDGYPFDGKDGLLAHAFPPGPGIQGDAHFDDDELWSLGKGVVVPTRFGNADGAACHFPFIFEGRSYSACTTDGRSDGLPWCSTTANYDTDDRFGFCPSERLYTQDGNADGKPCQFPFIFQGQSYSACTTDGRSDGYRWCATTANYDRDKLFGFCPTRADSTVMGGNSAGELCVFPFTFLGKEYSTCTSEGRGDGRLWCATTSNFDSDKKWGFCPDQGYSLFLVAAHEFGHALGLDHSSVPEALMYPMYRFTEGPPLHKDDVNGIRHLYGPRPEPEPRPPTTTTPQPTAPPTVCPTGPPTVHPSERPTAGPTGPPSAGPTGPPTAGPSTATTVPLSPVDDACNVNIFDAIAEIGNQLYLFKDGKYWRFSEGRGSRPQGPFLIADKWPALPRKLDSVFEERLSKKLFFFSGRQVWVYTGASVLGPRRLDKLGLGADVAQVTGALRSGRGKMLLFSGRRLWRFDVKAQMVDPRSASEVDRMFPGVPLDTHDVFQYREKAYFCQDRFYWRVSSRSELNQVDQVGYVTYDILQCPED

NCI-H1299 = experiment: Cytotoxicity against human H1299 cells after 48 hrs by MTT assay; type: functional, cell-based; conditions: NCI-H1299, 48 h; outline: as §1
HT-1080 = experiment: Cytotoxicity against human HT-1080 cells after 48 hrs by MTT assay; type: functional, cell-based; conditions: HT-1080, 48 h; outline: as §1
A-375 [4] = experiment: Induction of apoptosis in human A375 cells assessed as viable cells at 10 uM after 48 hrs by annexin-v and PI staining based flow cytometry analysis (reference value: 93.63 +/- 1.37%); type: functional; conditions: read-out: Activity
A-375 [5] = experiment: Induction of apoptosis in human A375 cells assessed as late apoptotic cells at 10 uM after 48 hrs by annexin-v and PI staining based flow cytometry analysis (reference value: 1.83 +/- 0.41%); type: functional
A-375 [6] = experiment: Induction of cell cycle arrest in human A375 assessed as number of cells at G1 phase at 10 uM after 48 hrs by flow cytometry (reference value: 83.5 +/- 1.87 %); type: functional
A-375 [7] = experiment: Induction of cell cycle arrest in human A375 assessed as number of cells at G2/M phase at 10 uM after 48 hrs by flow cytometry (reference value: 5.17 +/- 0.75 %); type: functional
OE19 [8] = experiment: Cytotoxicity against human OE19 cells after 72 hrs by MTT assay; type: functional, cell-based; conditions: OE19, 72 h; outline: as §1
A-375 [9] = experiment: Induction of apoptosis in human A375 cells assessed as necrotic cells at 10 uM after 48 hrs by annexin-v and PI staining based flow cytometry analysis (reference value: 1.17 +/- 0.41%); type: functional
A-375 [10] = experiment: Induction of cell cycle arrest in human A375 assessed as number of cells at S phase at 10 uM after 48 hrs by flow cytometry (reference value: 11.33 +/- 1.86 %)
A-375 [11] = experiment: Effect on reactive oxygen production in human A375 cells assessed as decrease in peroxide level at 10 uM after 48 hrs by DCFH2-DA staining based spectrophotometry; type: functional, cell-based
Outline: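 A375 cells (5×10^5) attached overnight, exposed at 5 or 10 μM for 8 or 48 h. Intracellular peroxides measured with 5 μM DCFH2-DA, 45 min at 37 °C in the dark; after washing, fluorescence read at ex 485 / em 528 nm. Mean ± SD of two independent experiments in duplicate.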

A-375 [12] = experiment: Induction of cell cycle arrest in human A375 assessed as number of cells at G1 phase at 5 uM after 48 hrs by flow cytometry (reference value: 83.5 +/- 1.87 %); type: functional
A-375 [13] = experiment: Induction of cell cycle arrest in human A375 assessed as number of cells at G2/M phase at 5 uM after 48 hrs by flow cytometry (reference value: 5.17 +/- 0.75 %); type: functional
A-375 [14] = experiment: Induction of cell cycle arrest in human A375 assessed as number of cells at S phase at 5 uM after 48 hrs by flow cytometry (reference value: 11.33 +/- 1.86 %); type: functional
A-375 [15] = experiment: Induction of apoptosis in human A375 assessed as formation of bleb at 5 to 10 uM after 48 hrs by May-Grunwald- Giemsa staining based optical microscopic analysis; type: functional, cell-based; conditions: dose 5-10 µM
Outline: (§2)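 A375 cells exposed to 5 or 10 μM for 48 h, stained with May-Grünwald Giemsa and examined by optical microscopy at 50x. Representative images taken at random for each condition.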

A-375 [16] = experiment: Induction of apoptosis in human A375 assessed as loss of cell integrity at 5 to 10 uM after 48 hrs by May-Grunwald- Giemsa staining based optical microscopic analysis; type: functional; conditions: dose 5-10 µM; outline: as §2

inhibition [3] | SMILES | IC50 (A-375 [1]) | IC50 (OE19 [2]) | IC50 (NCI-H1299) | IC50 (HT-1080) | further results
– | CC1(C)S[C@@H]2/C(=C\C(=O)c3ccc(Cl)cc3)C(=O)N2[C@H]1C(=O)OC(c1ccccc1)c1ccccc1 | 48.6 µM | 14.6 µM | – | – | –
– | COC(=O)/C=C1/C(=O)N2[C@@H]1SC(C)(C)[C@@H]2C(=O)OC(c1ccccc1)c1ccccc1 | 24.6 µM | 20.2 µM | – | – | –
– | CC1(C)S[C@@H]2/C(=C\C(=O)c3ccc(Br)cc3)C(=O)N2[C@H]1C(=O)OC(c1ccccc1)c1ccccc1 | 29.7 µM | 13.8 µM | – | – | –
61.4% | CC1(C)S[C@@H]2C/C(=C\C(=O)c3ccccc3)C(=O)N2[C@H]1C(=O)OC(c1ccccc1)c1ccccc1 | > 100 µM | 73.3 µM | – | – | –
– | CC1(C)S[C@@H]2/C(=C\C(=O)c3ccco3)C(=O)N2[C@H]1C(=O)OC(c1ccccc1)c1ccccc1 | 26 µM | 54.3 µM | 61.5 µM | 45.5 µM | –
– | CC1(C)[C@H](C(=O)OC(c2ccccc2)c2ccccc2)N2C(=O)/C(=C/C(=O)c3ccc([N+](=O)[O-])cc3)[C@H]2S1(=O)=O | 76.7 µM | 95.5 µM | – | – | –
– | CC(=O)/C=C1\C[C@H]2SC(C)(C)[C@H](C(=O)OC(c3ccccc3)c3ccccc3)N2C1=O | > 100 µM | > 100 µM | > 100 µM | > 100 µM | –
– | CC1(C)[C@H](C(=O)OC(c2ccccc2)c2ccccc2)N2C(=O)/C(=C/C(=O)c3ccccc3)[C@H]2S1(=O)=O | 17.5 µM | 53.1 µM | 50.1 µM | 19.5 µM | –
– | CC1(C)S[C@@H]2/C(=C\C(=O)c3cc(C(F)(F)F)cc(C(F)(F)F)c3)C(=O)N2[C@H]1C(=O)OC(c1ccccc1)c1ccccc1 | 39.2 µM | 48.5 µM | – | – | –
– | CC1(C)S[C@@H]2/C(=C\C(=O)c3ccc4ccccc4c3)C(=O)N2[C@H]1C(=O)OC(c1ccccc1)c1ccccc1 | 36.5 µM | 19.5 µM | – | – | –
– | CC1(C)[C@H](C(=O)OC(c2ccccc2)c2ccccc2)N2C(=O)/C(=C/C(=O)c3ccc([N+](=O)[O-])cc3)[C@H]2[S+]1[O-] (some centres undefined) | 48.2 µM | 92.4 µM | – | – | –
Active | CCOC(=O)/C=C1/C(=O)N2[C@@H]1SC(C)(C)[C@@H]2C(=O)OC(c1ccccc1)c1ccccc1 | 7 µM | 11.2 µM | 15 µM | 25.1 µM | viability at 10 µM (A-375 [4]): 63%; Activity (A-375 [5]): 11.5%; Activity (A-375 [6]): 61.65%; Activity (A-375 [7]): 12.5%; IC50 (OE19 [8]): 5.3 µM; Activity (A-375 [9]): 20.8%; Activity (A-375 [10]): 25.75%; Activity (A-375 [11]): Active
– | CC1(C)S[C@@H]2/C(=C\C(=O)c3cc(F)cc(F)c3)C(=O)N2[C@H]1C(=O)OC(c1ccccc1)c1ccccc1 | 19.1 µM | 17.6 µM | – | – | –
– | CC(=O)/C=C1/C(=O)N2[C@@H]1SC(C)(C)[C@@H]2C(=O)OC(c1ccccc1)c1ccccc1 | 63 µM | 51.9 µM | 24.2 µM | 20.8 µM | –
Active | CC1(C)S[C@@H]2/C(=C\C(=O)OCc3ccccc3)C(=O)N2[C@H]1C(=O)OC(c1ccccc1)c1ccccc1 | 7.1 µM | 8.2 µM | 9.4 µM | 11.7 µM | viability at 10 µM (A-375 [4]): 56.2%; Activity (A-375 [5]): 13%; Activity (A-375 [6]): 58.33%; Activity (A-375 [12]): 71.25%; Activity (A-375 [7]): 12%; IC50 (OE19 [8]): 4.6 µM; Activity (A-375 [13]): 8.75%; Activity (A-375 [14]): 19.5%; Activity (A-375 [15]): Active; Activity (A-375 [9]): 24%; Activity (A-375 [16]): Active; Activity (A-375 [10]): 29.67%; Activity (A-375 [11]): Active
Active | CC1(C)S[C@@H]2/C(=C\C(=O)c3ccccc3)C(=O)N2[C@H]1C(=O)OC(c1ccccc1)c1ccccc1 | 22.8 µM | 12.8 µM | 39 µM | 21.1 µM | IC50 (OE19 [8]): 8.6 µM
Active | CC1(C)S[C@@H]2/C(=C\C(=O)OC(c3ccccc3)c3ccccc3)C(=O)N2[C@H]1C(=O)OC(c1ccccc1)c1ccccc1 | 9.1 µM | 21.6 µM | 22.4 µM | 15.2 µM | viability at 10 µM (A-375 [4]): 73.5%; Activity (A-375 [5]): 7.75%; Activity (A-375 [6]): 67.67%; Activity (A-375 [7]): 13%; Activity (A-375 [9]): 14.75%; Activity (A-375 [10]): 15.33%; Activity (A-375 [11]): Active
Active | CC1(C)S[C@@H]2/C(=C\C(=O)c3ccc(F)cc3)C(=O)N2[C@H]1C(=O)OC(c1ccccc1)c1ccccc1 | 17.8 µM | 12.1 µM | 25.2 µM | 11.2 µM | IC50 (OE19 [8]): 10.7 µM
52.9% | COC(=O)/C=C1\C[C@H]2SC(C)(C)[C@H](C(=O)OC(c3ccccc3)c3ccccc3)N2C1=O | > 100 µM | 99.7 µM | – | – | –
– | CC1(C)[C@H](C(=O)OC(c2ccccc2)c2ccccc2)N2C(=O)/C(=C/C(=O)c3ccccc3)[C@H]2[S+]1[O-] (some centres undefined) | 4.5 µM | 23.7 µM | 92.4 µM | 65.5 µM | viability at 10 µM (A-375 [4]): 89.2%; Activity (A-375 [5]): 4.17%; Activity (A-375 [9]): 3%
– | CC1(C)S[C@@H]2/C(=C\C(=O)c3ccc(C(F)(F)F)cc3)C(=O)N2[C@H]1C(=O)OC(c1ccccc1)c1ccccc1 | 26.7 µM | 15.6 µM | – | – | –
– | CC1(C)S[C@@H]2/C(=C\C(=O)c3ccc([N+](=O)[O-])cc3)C(=O)N2[C@H]1C(=O)OC(c1ccccc1)c1ccccc1 | 50.3 µM | 44.1 µM | – | – | –
